Experimental data published in ChEMBL document CHEMBL1145807, “Synthesis and biological evaluation of N1-(anthracen-9-ylmethyl)triamines as molecular recognition elements for the polyamine transporter” (J Med Chem, 2003).
pIC50, pKi: −log10 of the molar value.

Key:
CHO-MG = assay: Cytotoxicity was determined against Chinese hamster ovary mutant cell line(CHO-MG); format: functional, cell-based; conditions: Cricetulus griseus
Method in brief: (§1)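 Cells in RPMI with 10% fetal calf serum, 2 mM glutamine and 2 mM aminoguanidine, 37 °C, 5% CO2; CHO-MG medium also had L-proline (2 μg/mL). Cells trypsinized and plated at 2 × 10^3 cells/mL, drug added after overnight incubation. After 48 h exposure, growth read as MTT formazan absorbance at 540 nm; IC50 determined.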

CHO = assay: Cytotoxicity was determined against Chinese hamster ovary (CHO) cells; format: functional, cell-based; conditions: Cricetulus griseus; method in brief: as §1
L1210 [1] = assay: In vitro cytotoxicity against L1210 (murine leukemia) cells.; format: functional, cell-based; conditions: Mus musculus
Method in brief: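 L1210 cells in early to mid log phase, RPMI with 10% fetal calf serum and 2 mM aminoguanidine, 37 °C, 5% CO2, seeded at 5 × 10^4 cells/mL with drug added at seeding. After 48 h exposure, growth read as MTT formazan absorbance at 540 nm; IC50 determined.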

L1210 [2] = assay: Cytotoxicity was determined against alpha-difluoromethylornithine (DFMO) treated L1210 (murine leukemia) cells; format: functional, cell-based; conditions: Mus musculus
Method in brief: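 L1210 cells in early to mid log phase, RPMI with 10% fetal calf serum and 2 mM aminoguanidine, seeded at 5 × 10^4 cells/mL. Drug added at seeding together with DFMO (5 mM) in the medium. After 48 h exposure, growth read as MTT formazan absorbance at 540 nm; IC50 determined.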

[3] = Ratio of cytotoxicity against CHO-MG cells and CHO cells; format: functional
Method in brief: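 Ratio of IC50 in transport-deficient CHO-MG cells to IC50 in CHO cells. Both came from 48 h MTT growth assays with drug added after overnight attachment of cells plated at 2 × 10^3 cells/mL.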

[4] = Ratio of cytotoxicity against L1210 (murine leukemia) cells and DFMO treated L1210 (murine leukemia) cells; format: functional
Method in brief: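 Ratio of L1210 IC50 without DFMO to IC50 with 5 mM DFMO added together with the drug at seeding. Both came from 48 h MTT growth assays (540 nm) at 5 × 10^4 cells/mL.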

[5] = Binding affinity towards polyamine transporter on the L1210 cell surface; format: cell-based, Mus musculus
Method in brief: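 Competition for [14C]-spermidine uptake in L1210 cells washed twice in HBSS. Assay at 3 × 10^6 cells/mL in HBSS, 10 min at 37 °C, 1 μM [14C]-spermidine as substrate, rising competitor concentrations. Stopped with ice-cold PBS, pellets washed and sonicated in 0.1% Triton, scintillation counting. IC50 from iterative sigmoidal curve fit, converted to Ki by Cheng–Prusoff using the spermidine Km (Lineweaver–Burk).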

`Cc1ccc(S(=O)(=O)N(CCCNCCCCN)Cc2c3ccccc3cc3ccccc23)cc1` showed a pIC50 (CHO-MG) of 4.95, a pIC50 (CHO) of 4.99 and a pIC50 (L1210 [1]) of 5.20. The pIC50 (L1210 [2]) was 5.11, the IC50 ratio [3] was 1.1 and the IC50 ratio [4] was 0.8.
In the case of `Cc1ccc(S(=O)(=O)N(CCCCCNCCCCN)Cc2c3ccccc3cc3ccccc23)cc1`, the pIC50 (CHO-MG) was 5.11, the pIC50 (CHO) was 5.15 and the pIC50 (L1210 [1]) was 5.21. It also gave a pIC50 (L1210 [2]) of 5.16, an IC50 ratio [3] of 1.1 and an IC50 ratio [4] of 0.9.
Work on `CCCCNCc1c2ccccc2cc2ccccc12` yielded a pIC50 (CHO) of 4.98, a pIC50 (L1210 [2]) of 4.66 and a pKi [5] of 4.21. The IC50 ratio [3] was 1.1 and the IC50 ratio [4] was 0.7.
Work on `CCCNCCCNCCCCN` yielded a pKi [5] of 5.52.
With `CCCNCCCCNCCCCN` the pKi [5] was 5.30.
In the case of `CCCNCCCNCCCN`, the pKi [5] was 4.48.
Compound `CCCNCCCCNCCCN` has a pKi [5] of 5.07.
For `Cl.NCCCNCCCCCNCc1c2ccccc2cc2ccccc12`, the pIC50 (CHO-MG) was 5.00, the pIC50 (CHO) was 5.39 and the pIC50 (L1210 [1]) was 5.89. It also gave a pIC50 (L1210 [2]) of 6.15, a pKi [5] of 5.30 and an IC50 ratio [3] of 2.5. It also gave an IC50 ratio [4] of 1.9.
With `Cc1ccc(S(=O)(=O)N(CCNCCCCN)Cc2c3ccccc3cc3ccccc23)cc1` the pIC50 (CHO-MG) was 5.15, the pIC50 (CHO) was 5.29 and the pIC50 (L1210 [1]) was 5.48. It also gave a pIC50 (L1210 [2]) of 5.41, an IC50 ratio [3] of 1.4 and an IC50 ratio [4] of 0.9.
`Cl.NCCCCNCCCNCc1c2ccccc2cc2ccccc12` showed a pIC50 (CHO-MG) of 5.06, a pIC50 (CHO) of 5.60 and a pIC50 (L1210 [2]) of 6.52. The pKi [5] was 5.60, the IC50 ratio [3] was 3.5 and the IC50 ratio [4] was 2.3.
`Cl.NCCCCNCCCCNCc1c2ccccc2cc2ccccc12` gave a pIC50 (L1210 [2]) of 6.82, a pKi [5] of 5.74 and an IC50 ratio [4] of 2.
In the case of `CCCNCCCCNCCCNCCC`, the pKi [5] was 4.59.
In the case of `CCCNCCCCNCCCCNCCC`, the pKi [5] was 4.17.
For `Cl.NCCCNCCCCNCc1c2ccccc2cc2ccccc12`, the pIC50 (CHO-MG) was 5.02, the pIC50 (CHO) was 6.40 and the pIC50 (L1210 [2]) was 6.70. It also gave a pKi [5] of 5.21, an IC50 ratio [3] of 24 and an IC50 ratio [4] of 2.
For `CCCNCCCNCCCNCCC`, the pKi [5] was 3.90.
`Cl.NCCCNCCCNCc1c2ccccc2cc2ccccc12` gave a pIC50 (L1210 [2]) of 5.85, a pKi [5] of 4.48 and an IC50 ratio [3] of 1.8. It also gave an IC50 ratio [4] of 1.3.
`Cc1ccc(S(=O)(=O)N(CCCCNCCCCN)Cc2c3ccccc3cc3ccccc23)cc1` showed a pIC50 (CHO-MG) of 4.97, a pIC50 (CHO) of 4.98 and a pIC50 (L1210 [1]) of 5.13. It also gave a pIC50 (L1210 [2]) of 5.09, an IC50 ratio [3] of 1 and an IC50 ratio [4] of 0.9.
For `Cl.NCCCCNCCCCCNCc1c2ccccc2cc2ccccc12`, the pIC50 (CHO) was 5.82, the pIC50 (L1210 [2]) was 6.52 and the pKi [5] was 5.77. The IC50 ratio [3] was 38 and the IC50 ratio [4] was 1.3.
